{"source": "ChEMBL document CHEMBL1629686", "about": "“Substrate selectivity and a novel role in inhibitor discrimination by residue 237 in the KPC-2 beta-lactamase” (Antimicrob Agents Chemother, 2010)", "key": {"Escherichia coli [1]": {"tested_on": "Escherichia coli", "assay": "Antimicrobial activity against Escherichia coli DH10B harboring beta-lactamase KPC-2 T237S mutant by agar dilution method in presence of beta-lactamase inhibitor clavulanic acid", "type": "functional", "conditions": "K-12 DH10B", "outline": "(§1)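 LB agar dilution MICs by CLSI criteria, applied with a Steers replicator. […] Hosts were E. coli DH10B carrying pBC SK(+) with wild-type blaKPC-2 or a position 237 variant.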"}, "Escherichia coli [2]": {"tested_on": "Escherichia coli", "assay": "Antimicrobial activity against Escherichia coli DH10B harboring plasmid pBR322-catI carrying beta-lactamase KPC-2 by agar dilution method in presence of beta-lactamase inhibitor Sulbactam", "type": "functional", "conditions": "K-12 DH10B"}, "Escherichia coli [3]": {"tested_on": "Escherichia coli", "assay": "Antimicrobial activity against Escherichia coli DH10B harboring beta-lactamase KPC-2 T237I mutant by agar dilution method in presence of beta-lactamase inhibitor clavulanic acid", "type": "functional", "conditions": "K-12 DH10B", "outline": "as §1"}, "Escherichia coli [4]": {"tested_on": "Escherichia coli", "assay": "Antimicrobial activity against Escherichia coli DH10B harboring beta-lactamase KPC-2 T237K mutant by agar dilution method in presence of beta-lactamase inhibitor Sulbactam", "type": "functional", "conditions": "K-12 DH10B", "outline": "as §1"}, "Escherichia coli [5]": {"tested_on": "Escherichia coli", "assay": "Antimicrobial activity against Escherichia coli DH10B harboring beta-lactamase KPC-2 T237V mutant by agar dilution method in presence of beta-lactamase inhibitor clavulanic acid", "type": "functional", "conditions": "K-12 DH10B", "outline": "as §1"}, "Escherichia coli [6]": {"tested_on": "Escherichia coli", "assay": "Antimicrobial activity against Escherichia coli DH10B harboring beta-lactamase KPC-2 T237W mutant by agar dilution method in presence of beta-lactamase inhibitor Sulbactam", "type": "functional", "conditions": "K-12 DH10B", "outline": "as §1"}, "Escherichia coli [7]": {"tested_on": "Escherichia coli", "assay": "Antimicrobial activity against Escherichia coli DH10B harboring beta-lactamase KPC-2 T237D mutant by agar dilution method in presence of beta-lactamase inhibitor clavulanic acid", "type": "functional", "conditions": "K-12 DH10B", "outline": "as §1"}, "Escherichia coli [8]": {"tested_on": "Escherichia coli", "assay": "Antimicrobial activity against Escherichia coli DH10B harboring beta-lactamase KPC-2 T237Y mutant by agar dilution method in presence of beta-lactamase inhibitor Sulbactam", "type": "functional", "conditions": "K-12 DH10B", "outline": "as §1"}, "Escherichia coli [9]": {"tested_on": "Escherichia coli", "assay": "Antimicrobial activity against Escherichia coli DH10B harboring beta-lactamase KPC-2 T237A mutant by agar dilution method in presence of beta-lactamase inhibitor clavulanic acid", "type": "functional", "conditions": "K-12 DH10B", "outline": "as §1"}, "Escherichia coli [10]": {"tested_on": "Escherichia coli", "assay": "Antimicrobial activity against Escherichia coli DH10B harboring plasmid pBC SK(+) carrying wild type beta-lactamase KPC-2 by agar dilution method in presence of beta-lactamase inhibitor Sulbactam", "type": "functional", "conditions": "K-12 DH10B", "outline": "as §1"}, "Escherichia coli [11]": {"tested_on": "Escherichia coli", "assay": "Antimicrobial activity against Escherichia coli DH10B harboring beta-lactamase KPC-2 T237Q mutant by agar dilution method in presence of beta-lactamase inhibitor clavulanic acid", "type": "functional", "conditions": "K-12 DH10B", "outline": "as §1"}, "Escherichia coli [12]": {"tested_on": "Escherichia coli", "assay": "Antimicrobial activity against Escherichia coli DH10B harboring plasmid pBC SK(+) carrying wild type beta-lactamase KPC-2 by agar dilution method in presence of beta-lactamase inhibitor clavulanic acid", "type": "functional", "conditions": "K-12 DH10B", "outline": "as §1"}, "Escherichia coli [13]": {"tested_on": "Escherichia coli", "assay": "Antimicrobial activity against Escherichia coli DH10B harboring beta-lactamase KPC-2 T237F mutant by agar dilution method in presence of beta-lactamase inhibitor Sulbactam", "type": "functional", "conditions": "K-12 DH10B", "outline": "as §1"}, "Escherichia coli [14]": {"tested_on": "Escherichia coli", "assay": "Antimicrobial activity against Escherichia coli DH10B harboring beta-lactamase KPC-2 T237R mutant by agar dilution method in presence of beta-lactamase inhibitor Tazobactam", "type": "functional", "conditions": "K-12 DH10B", "outline": "(§2)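 LB agar dilution MICs by CLSI criteria, inoculated with a Steers replicator. […] Strains were E. coli DH10B with or without pBC SK(+) carrying wild-type blaKPC-2 or a position 237 variant.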"}, "Escherichia coli [15]": {"tested_on": "Escherichia coli", "assay": "Antimicrobial activity against Escherichia coli DH10B harboring beta-lactamase KPC-2 T237H mutant by agar dilution method in presence of beta-lactamase inhibitor Tazobactam", "type": "functional", "conditions": "K-12 DH10B", "outline": "as §2"}, "Klebsiella pneumoniae [16]": {"tested_on": "Klebsiella pneumoniae", "assay": "Activity of Klebsiella pneumoniae 1534 beta-lactamase KPC-2 T237S mutant by spectrophotometric analysis", "outline": "(§3)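 Purified KPC-2 variant enzymes (periplasmic lysate from E. coli, preparative isoelectric focusing). Hydrolysis followed by diode-array spectrophotometry in 10 mM PBS, pH 7.4, room temperature. Enzyme at 10 nM with substrate in molar excess for pseudo-first-order conditions. Vmax and Km came from a nonlinear least-squares Michaelis-Menten fit.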"}, "Escherichia coli [17]": {"tested_on": "Escherichia coli", "assay": "Antimicrobial activity against Escherichia coli DH10B harboring beta-lactamase KPC-2 T237M mutant by agar dilution method in presence of beta-lactamase inhibitor Tazobactam", "type": "functional", "conditions": "K-12 DH10B", "outline": "as §2"}, "Escherichia coli [18]": {"tested_on": "Escherichia coli", "assay": "Antimicrobial activity against Escherichia coli DH10B harboring plasmid […] by agar dilution method in presence of beta-lactamase inhibitor Tazobactam", "type": "functional", "conditions": "K-12 DH10B", "outline": "(§4)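 LB agar dilution MIC following CLSI criteria, inoculated with a Steers replicator. Tested as piperacillin-tazobactam at a fixed 8:1 ratio.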"}, "Escherichia coli [19]": {"tested_on": "Escherichia coli", "assay": "Antimicrobial activity against Escherichia coli DH10B harboring beta-lactamase KPC-2 T237G mutant by agar dilution method in presence of beta-lactamase inhibitor Tazobactam", "type": "functional", "conditions": "K-12 DH10B", "outline": "as §2"}, "Escherichia coli [20]": {"tested_on": "Escherichia coli", "assay": "Antimicrobial activity against Escherichia coli DH10B harboring beta-lactamase KPC-2 T237K mutant by agar dilution method in presence of beta-lactamase inhibitor Tazobactam", "type": "functional", "conditions": "K-12 DH10B", "outline": "as §2"}, "Klebsiella pneumoniae [21]": {"tested_on": "Klebsiella pneumoniae", "assay": "Activity of Klebsiella pneumoniae 1534 beta-lactamase KPC-2 T237A mutant by spectrophotometric analysis", "outline": "as §3"}, "Escherichia coli [22]": {"tested_on": "Escherichia coli", "assay": "Antimicrobial activity against Escherichia coli DH10B harboring beta-lactamase KPC-2 T237D mutant by agar dilution method in presence of beta-lactamase inhibitor Tazobactam", "type": "functional", "conditions": "K-12 DH10B", "outline": "as §2"}, "Escherichia coli [23]": {"tested_on": "Escherichia coli", "assay": "Antimicrobial activity against Escherichia coli DH10B harboring beta-lactamase KPC-2 T237W mutant by agar dilution method in presence of beta-lactamase inhibitor Tazobactam", "type": "functional", "conditions": "K-12 DH10B", "outline": "as §2"}, "Escherichia coli [24]": {"tested_on": "Escherichia coli", "assay": "Antimicrobial activity against Escherichia coli DH10B harboring beta-lactamase KPC-2 T237I mutant by agar dilution method in presence of beta-lactamase inhibitor Tazobactam", "type": "functional", "conditions": "K-12 DH10B", "outline": "as §2"}, "Escherichia coli [25]": {"tested_on": "Escherichia coli", "assay": "Antimicrobial activity against Escherichia coli DH10B harboring plasmid pBR322-catI carrying beta-lactamase KPC-2 by agar dilution method in presence of beta-lactamase inhibitor Tazobactam", "type": "functional", "conditions": "K-12 DH10B", "outline": "as §4"}, "Klebsiella pneumoniae [26]": {"tested_on": "Klebsiella pneumoniae", "assay": "Ratio of Kcat/Km for Klebsiella pneumoniae 1534 beta-lactamase KPC-2 T237S mutant by spectrophotometric analysis", "outline": "as §3"}}, "data": [{"smiles": "CC1(C)S[C@@H]2[C@H](NC(=O)[C@H](N)c3ccccc3)C(=O)N2[C@H]1C(=O)O", "note": "[AMPICILLIN]", "values": [{"measurement": "MIC", "setting": "Escherichia coli [1]", "result": 4, "unit": "µg/mL"}, {"measurement": "MIC", "setting": "Escherichia coli [2]", "result": 512, "unit": "µg/mL"}, {"measurement": "MIC", "setting": "Escherichia coli [3]", "result": 8, "unit": "µg/mL"}, {"measurement": "MIC", "setting": "Escherichia coli [4]", "result": 4, "unit": "µg/mL"}, {"measurement": "MIC", "setting": "Escherichia coli [5]", "result": 8, "unit": "µg/mL"}, {"measurement": "MIC", "setting": "Escherichia coli [6]", "result": 8, "unit": "µg/mL"}, {"measurement": "MIC", "setting": "Escherichia coli [7]", "result": 8, "unit": "µg/mL"}, {"measurement": "MIC", "setting": "Escherichia coli [8]", "result": 8, "unit": "µg/mL"}, {"measurement": "MIC", "setting": "Escherichia coli [9]", "result": 8, "unit": "µg/mL"}, {"measurement": "MIC", "setting": "Escherichia coli [10]", "result": 128, "unit": "µg/mL"}, {"measurement": "MIC", "setting": "Escherichia coli [11]", "result": 8, "unit": "µg/mL"}, {"measurement": "MIC", "setting": "Escherichia coli [12]", "result": 4, "unit": "µg/mL"}, {"measurement": "MIC", "setting": "Escherichia coli [13]", "result": 8, "unit": "µg/mL"}]}, {"smiles": "CCN1CCN(C(=O)N[C@@H](C(=O)N[C@@H]2C(=O)N3[C@@H]2SC(C)(C)[C@@H]3C(=O)O)c2ccccc2)C(=O)C1=O", "note": "[PIPERACILLIN]", "values": [{"measurement": "MIC", "setting": "Escherichia coli [14]", "result": 0.5, "unit": "µg/mL"}, {"measurement": "MIC", "setting": "Escherichia coli [15]", "result": 1, "unit": "µg/mL"}, {"measurement": "Km", "setting": "Klebsiella pneumoniae [16]", "result": 6, "unit": "µM"}, {"measurement": "kcat", "setting": "Klebsiella pneumoniae [16]", "result": 42, "unit": "s⁻¹"}, {"measurement": "MIC", "setting": "Escherichia coli [17]", "result": 2, "unit": "µg/mL"}, {"measurement": "MIC", "setting": "Escherichia coli [18]", "result": 0.5, "unit": "µg/mL"}, {"measurement": "MIC", "setting": "Escherichia coli [19]", "result": 1, "unit": "µg/mL"}, {"measurement": "MIC", "setting": "Escherichia coli [20]", "result": 0.5, "unit": "µg/mL"}, {"measurement": "Km", "setting": "Klebsiella pneumoniae [21]", "result": 12, "unit": "µM"}, {"measurement": "kcat", "setting": "Klebsiella pneumoniae [21]", "result": 42, "unit": "s⁻¹"}, {"measurement": "MIC", "setting": "Escherichia coli [22]", "result": 1, "unit": "µg/mL"}, {"measurement": "MIC", "setting": "Escherichia coli [23]", "result": 1, "unit": "µg/mL"}, {"measurement": "MIC", "setting": "Escherichia coli [24]", "result": 1, "unit": "µg/mL"}, {"measurement": "MIC", "setting": "Escherichia coli [25]", "result": 64, "unit": "µg/mL"}, {"measurement": "kcat/Km", "setting": "Klebsiella pneumoniae [26]", "result": "7e+06", "unit": "M⁻¹ s⁻¹"}]}]}
